In ChEMBL document CHEMBL3425440, “ent-Kaurane Diterpenoids from Chinese Liverworts and Their Antitumor Activities through Michael Addition As Detected in Situ by a Fluorescence Probe” (J Med Chem, 2015):
Active and inactive are the calls of the source. The rule behind the calls is not given here.

Experiments:
[1] = test system: PC-3; experiment: Reduction in glutathione level in human PC3 cells at 5 uM preincubated for 4 hrs followed by fluorescence probe addition measured after 1 hr by 3-azido-7-(diethylamino)-2H-chromen-2-one fluorescence probe-based confocal microscopic analysis; assay type: functional, cell-based
In short: (§1)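 PC3 cells on glass coverslips treated with compound for 4 h (5 μM NEM as thiol-scavenger control), fixed in cold methanol/acetone (1:1) for 5 min. Stained with 30 μM azidocoumarin probe, which fluoresces on reaction with thiols, for 1 h at room temperature in the dark. Mean cellular fluorescence quantified by confocal microscopy; mean ± SD.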

[2] = test system: K562; experiment: Cytotoxicity against human K562 cells assessed as cell viability after 24 hrs by MTT assay; assay type: functional, cell-based; settings: K562, 24 h
In short: (§2)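 Cells grown to about 50−70% confluence at 37 °C, 5% CO2, then exposed to compounds 24 h (DMSO vehicle control, cisplatin positive control). MTT (5 mg/mL stock) added for 4 h, formazan dissolved in DMSO, absorbance read at 570 nm. IC50 derived from percent viability; at least three independent experiments, mean ± SD.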

[3] = Cytotoxicity against human RWPE1 cells assessed as cell viability after 24 hrs by MTT assay; assay type: cell-based; settings: RWPE-1, 24 h; in short: as §2
[4] = test system: NCI-H1299; experiment: Cytotoxicity against human NCI-H1299 cells assessed as cell viability after 24 hrs by MTT assay; assay type: functional, cell-based; settings: NCI-H1299, 24 h; in short: as §2
[5] = test system: MDA-MB-231; experiment: Cytotoxicity against human MDA-MB-231 cells assessed as cell viability after 24 hrs by MTT assay; assay type: functional, cell-based; settings: MDA-MB-231, 24 h; in short: as §2
[6] = Cytotoxicity against human PC3 cells assessed as cell viability after 24 hrs by MTT assay; assay type: functional, cell-based; settings: PC-3, 24 h; in short: as §2
[7] = test system: DU-145; experiment: Cytotoxicity against human DU145 cells assessed as cell viability after 24 hrs by MTT assay; assay type: functional, cell-based; settings: DU-145, 24 h; in short: as §2
[8] = Cytotoxicity against human HL60 cells assessed as cell viability after 24 hrs by MTT assay; assay type: functional, cell-based; settings: HL-60, 24 h; in short: as §2
[9] = test system: PC-3; experiment: Reduction in glutathione level in human PC3 cells at 6 uM preincubated for 4 hrs followed by fluorescence probe addition by 3-azido-7-(diethylamino)-2H-chromen-2-one fluorescence probe-based confocal microscopic analysis; assay type: functional, cell-based; settings: TDE = time-dependent effect; in short: as §1
[10] = test system: PC-3; experiment: Induction of reactive oxygen species formation in human PC3 cells at 6 uM after 4 hrs by DCFH-DA staining-based flow cytometric analysis in presence of antioxidant N-acetylcysteine; assay type: functional, cell-based
In short: (§3)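 PC3 cells exposed to 6 μM compound for 4 h, with optional 5 mM NAC added 1 h beforehand. Loaded with 10 μM DCFH-DA at 37 °C for 30 min, washed, resuspended in PBS and read at once by flow cytometry. ROS expressed as ratio relative to control; Student's t test.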

[11] = test system: PC-3; experiment: Reduction in total glutathione level in human PC3 cells at 6 uM by DNTB-based assay; assay type: functional, cell-based; settings: TDE = time-dependent effect
In short: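 PC3 cells exposed to 6 μM compound for the indicated times, lysed by freeze–thaw in protein removal agent and supernatant collected. Total glutathione read with DTNB at 412 nm; GSSG read after masking GSH with 2-vinylpyridine; GSH taken as the difference. Expressed relative to control.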

[12] = test system: PC-3; experiment: Reduction in glutathione level in human PC3 cells preincubated for 4 hrs followed by fluorescence probe addition measured after 1 hr by 3-azido-7-(diethylamino)-2H-chromen-2-one fluorescence probe-based confocal microscopic analysis; assay type: functional, cell-based; in short: as §1
[13] = test system: PC-3; experiment: Cytotoxicity against human PC3 cells assessed as decrease in cell viability at 6 uM after 24 hrs by MTT assay in presence of antioxidant N-acetylcysteine; assay type: functional, cell-based
In short: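 PC3 cells pretreated with 5 mM NAC for 1 h, then given 6 μM compound with or without the antioxidant for 24 h. Viability read by MTT (formazan in DMSO, absorbance at 570 nm). Mean ± SD.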

[14] = test system: PC-3; experiment: Induction of reactive oxygen species formation in human PC3 cells at 6 uM by DCFH-DA staining-based flow cytometric analysis; assay type: functional, cell-based; settings: TDE = time-dependent effect; in short: as §3
[15] = Cytotoxicity against human A172 cells assessed as cell viability after 24 hrs by MTT assay; assay type: functional, cell-based; settings: A 172, 24 h; in short: as §2
[16] = Cytotoxicity against human Saos2 cells assessed as cell viability after 24 hrs by MTT assay; assay type: functional, cell-based; settings: SAOS-2, 24 h; in short: as §2
[17] = Cytotoxicity against human T24 cells assessed as cell viability after 24 hrs by MTT assay; assay type: functional, cell-based; settings: T-24, 24 h; in short: as §2
[18] = Cytotoxicity against human SH-SY5Y cells assessed as cell viability after 24 hrs by MTT assay; assay type: functional, cell-based; in short: as §2
[19] = test system: LoVo; experiment: Cytotoxicity against human LoVo cells assessed as cell viability after 24 hrs by MTT assay; assay type: functional, cell-based; in short: as §2
[20] = test system: LNCaP; experiment: Cytotoxicity against human LNCAP cells assessed as cell viability after 24 hrs by MTT assay; assay type: functional, cell-based; in short: as §2
[21] = Cytotoxicity against human SKOV3 cells assessed as cell viability after 24 hrs by MTT assay; assay type: functional, cell-based; settings: SK-OV-3, 24 h; in short: as §2

Row | SMILES | Activity [1] | IC50 [2] [µM] | IC50 [3] [µM] | IC50 [4] [µM] | IC50 [5] [µM] | IC50 [6] [µM] | IC50 [7] [µM] | IC50 [8] [µM] | IC50 [15] [µM] | IC50 [16] [µM] | IC50 [17] [µM] | IC50 [18] [µM] | IC50 [19] [µM] | IC50 [20] [µM] | IC50 [21] [µM] | other results
1 | C=C1C(=O)[C@@]23CC[C@H]4[C@@](C)(CCC[C@@]4(C)C(=O)O)[C@@H]2CC[C@]1(O)C3 | Active | 9.9 | 27 | 32.8 | 37.2 | 30.1 | 48.5 | 7.9 |  |  |  |  |  |  |  | 
2 | C=C1C(=O)[C@@]23CC[C@H]4[C@@](C)(CCC[C@@]4(C)C(=O)OC)[C@@H]2CC[C@]1(O)C3 |  | 2.9 | 7 | 9.2 | 5.2 | 6.1 | 10.8 | 1.5 |  |  |  |  |  |  |  | Activity [9]: tde; Activity [10]: inactive; Activity [11]: tde; Activity [12]: Dose-dependent effect; Activity [13]: inactive; Activity [14]: tde
3 | C=C1C(=O)[C@H]2C[C@]1(O)CC1=C2[C@]2(C)CCCC(C)(C)[C@H]2CC1 | Active | 2.2 | 6.3 | 2.6 | 3.4 | 2.2 | 3.2 | 1.9 | 2.7 | 2.4 | 2.3 | 1.6 | 2.3 | 2.8 | 2.9 | 
4 | C=C1C(=O)[C@@]23CC[C@@H]4[C@@](C)(CO)CCC[C@@]4(C)C2=CC[C@@H]1C3 |  | 13.8 | 39.3 | 14.5 | 32 | 21.5 | 31 | 4.7 | 20.3 | 14 | 17.7 | 9.8 | 11.2 | 16.3 | 22.3 | 
5 | C=C1[C@@H]2CC[C@H]3[C@]4(C)CCCC(C)(C)[C@H]4C[C@@H](O)[C@]3(C2)[C@@H]1O |  | > 50 | > 50 | > 50 | > 50 | > 50 | > 50 | > 50 | > 50 | > 50 | > 50 | > 50 | > 50 | > 50 | > 50 | 
6 | C=C1C(O)[C@@]23CC[C@H]4[C@@](C)(CCC[C@@]4(C)C(=O)OCCN4CCN(C)CC4)[C@@H]2CC[C@]1(O)C3 (stereo partly drawn) |  | > 50 | > 50 | > 50 | > 50 | > 50 | > 50 | > 50 | > 50 | > 50 | > 50 | > 50 | > 50 | > 50 | > 50 | 
